A short description of data set [1]: AUC (0 to infinity) in Sprague-Dawley rat at 5 mg/kg, iv by LC-MS/MS analysis. Conditions: in vivo. Further details: dose 5 mg/kg, time infinity, route intravenous. The data set is classed as ADME, organism-based. Summed up:
(§1)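 Rats (n = 3/group) dosed via lateral tail vein, 5 mg/kg in 100% saline. Serial tail-vein blood into heparinized tubes at 30 min and 1, 2, 3, 4, 5, 6, 8 and 24 h. Plasma separated by centrifugation, proteins precipitated with acetonitrile, analysed by LC/MS.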

Data set [2] concerns the target Glutamate NMDA receptor (Rattus norvegicus) (UniProt P35439+Q00959+Q00960+Q00961+Q62645+Q8VHN2+Q9R1M7). The data set can be described thus: Displacement of [3H]-glycine from NMDA receptor in rat hippocampal membrane at 1 uM after 30 mins by liquid scintillation counting analysis. The data set is classed as cell membranes. As to conditions: Hippocampus.
The target in data set [3] is Transient receptor potential cation channel subfamily V member 1 (Homo sapiens) (UniProt Q8NER1). In words: Inhibition of human TRPV-1 expressed in HEK293 cells at 1 uM by whole cell patch clamp method. Format: cell-based. On the technique in general: The patch-clamp technique gives a direct electrical read-out from membranes.
Data set [4] can be described thus: Clearance in Sprague-Dawley rat at 5 mg/kg, iv by LC-MS/MS analysis. Conditions: in vivo. Format: ADME, organism-based. Summed up: (§2)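 SD rats, n = 3/group. Dosing was either 5 mg/kg iv via tail vein in saline or 80 mg/kg by oral gavage as a suspension in 0.5% methylcellulose. Serial tail-vein blood was drawn into heparinized tubes at 0.5, 1, 2, 3, 4, 5, 6, 8 and 24 h. Plasma was separated, proteins precipitated with acetonitrile, and samples analysed by LC/MS.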

Data set [5] is described as follows: Displacement of [3H]-DTG from Sigma2 receptor in Dunkin Hartley guinea pig brain membrane after 120 mins by liquid scintillation counting analysis in presence of sigma1 blocker (+)-SKF-10047. Also noted: species or system Cavia porcellus. The procedure, abridged:
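Guinea pig brain P2 membranes incubated with 3 nM [³H]-DTG plus 400 nM (+)-SKF-10047 to block σ1 sites, Tris-HCl pH 8.0, 25 °C for 120 min; nonspecific binding with DTG. Filtration on PEI-presoaked GF/B filters, scintillation counting. […] At least three experiments.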

The target of data set [6] is T1, 5-hydroxytryptamine receptor 1A (Rattus norvegicus) (UniProt P19327).
T1 sequence (whole entry): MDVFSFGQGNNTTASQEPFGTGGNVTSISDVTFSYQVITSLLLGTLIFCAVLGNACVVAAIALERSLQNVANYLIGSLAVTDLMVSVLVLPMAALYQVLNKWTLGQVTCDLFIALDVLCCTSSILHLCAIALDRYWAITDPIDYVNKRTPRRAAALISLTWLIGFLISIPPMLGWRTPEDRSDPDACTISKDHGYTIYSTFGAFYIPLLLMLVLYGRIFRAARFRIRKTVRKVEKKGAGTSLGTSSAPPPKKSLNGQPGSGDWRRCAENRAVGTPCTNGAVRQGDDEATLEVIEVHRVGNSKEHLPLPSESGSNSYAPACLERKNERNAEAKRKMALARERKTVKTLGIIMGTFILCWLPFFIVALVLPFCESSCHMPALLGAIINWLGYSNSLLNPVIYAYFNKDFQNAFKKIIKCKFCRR
The data set can be described thus: Displacement of [3H]-8-OH-DPAT from 5HT1A receptor in rat cerebral cortex at 1 uM after 30 mins by liquid scintillation counting analysis. Format: tissue-based. In general terms: Loss of bound radioactivity is the signal in a displacement assay; it reports binding, not function.

The nature of data set [7]: Acute toxicity in po dosed Kun Ming mouse assessed as mortality after 24 hrs. The data set is classed as organism-based. As to conditions: in vivo. Summed up:
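Mice, 10 per group, given a single oral dose (10 mL/kg) of 0.5% methylcellulose vehicle or test compound at 200, 500, 1000, 1500 or 2000 mg/kg. Survivors were counted 24 h after dosing and percent mortality per group was calculated. LD50 was derived by statistical analysis.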

The nature of data set [8]: Half life in Sprague-Dawley rat at 5 mg/kg, iv by LC-MS/MS analysis. Format: ADME, organism-based. Conditions: in vivo. Summed up: as §2
In data set [9] the test system is Mus musculus. In words: Antinociceptive activity in Kun Ming mouse assessed as paw licking time in delayed pain response phase at 80 mg/kg, ig administered 15 mins prior to formalin challenge measured after 15 to 45 mins post formalin dosing. The data set is classed as functional. Summed up:
(§3)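 Mice received 20 μL of 2.5% formalin (0.92% formaldehyde) in the dorsal right hind paw. Time spent licking or biting the paw was scored at 0–5 min (phase I) and 15–45 min (phase II), with a mirror behind the glass cylinder. Vehicle was 30% PEG 400 at 10 mL/kg, given 15 min before formalin. n = 10–12 per group. % antinociception = (LT_V − LT_D)/LT_V × 100.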

Data set [10] is described as follows: AUC (0 to infinity) in Sprague-Dawley rat at 80 mg/kg, po administered through gavage by LC-MS/MS analysis. The data set is classed as ADME, organism-based. Also noted: dose 80 mg/kg, route oral, time infinity. As to conditions: in vivo. The procedure, abridged:
(§4)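 Oral gavage to rats (n = 3/group), 80 mg/kg as suspension in 0.5% methylcellulose. Blood drawn serially from lateral tail vein into heparinized tubes at 30 min and 1, 2, 3, 4, 5, 6, 8 and 24 h. Plasma obtained by centrifugation, acetonitrile protein precipitation, LC/MS quantification.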

For data set [11], the system named is Mus musculus. In words: Antinociceptive activity in Kun Ming mouse assessed as paw biting time in delayed pain response phase at 80 mg/kg, ig administered 15 mins prior to formalin challenge measured after 15 to 45 mins post formalin dosing. Format: functional. Summed up: as §3
A short description of data set [12]: AUC (0 to last) in Sprague-Dawley rat at 5 mg/kg, iv by LC-MS/MS analysis. The data set is classed as ADME, organism-based. Further details: dose 5 mg/kg, route intravenous, time 0 - last. Conditions: in vivo. Summed up: as §1
The nature of data set [13]: AUC (0 to last) in Sprague-Dawley rat at 80 mg/kg, po administered through gavage by LC-MS/MS analysis. Conditions: in vivo. Also noted: dose 80 mg/kg, time 0 - last, route oral. The data set is classed as ADME, organism-based. The procedure, abridged: as §4
The subject of data set [14] is Mus musculus. Format: toxicity, organism-based, Kun Ming. As to conditions: in vivo, po, 80 mg/kg.
The next data set concerns Rattus norvegicus. In words: Antiallodynic activity in po dosed Sprague-Dawley rat chronic constriction injury-induced neuropathic pain model assessed as inhibition of mechanical allodynia administered as single dose on day 15th post surgery by Von frey test. Format: functional. Summed up:
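Sciatic nerve CCI in SD rats (Bennett–Xie) under 5% chloral hydrate: four loose 4-0 silk ligatures on the right sciatic nerve, about 1 cm proximal to the trifurcation. Oral dosing in 0.5% methylcellulose (10 mL/kg), twice daily on days 15–18. Testing followed the first dose on day 15 and the last dose on day 18. Mechanical withdrawal threshold by von Frey up–down method, four samplings averaged. 10 rats/group.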

For data set [15], the target named is Histamine H3 receptor (Rattus norvegicus) (UniProt Q9QYN8). In words: Displacement of [3H]-N-alpha-methylhistamine from H3 receptor in rat cerebral cortex at 1 uM after 30 mins by liquid scintillation counting analysis. The data set is classed as tissue-based.
The subject of data set [16] is Mus musculus. The data set can be described thus: Toxicity in Kun Ming mouse assessed as impair in motor coordination at 40 to 160 mg/kg, ig measured after 30 to 120 mins by rotarod test. As to conditions: in vivo, po. The data set is classed as organism-based. The procedure, abridged:
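Mice were pre-trained; any that could not stay 300 s on the rod at 10 rpm were excluded. Latency to fall from the rod rotating at 10 rpm was recorded 30, 60, 90 and 120 min after intragastric dosing. 8–10 mice per group.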
For orientation: In the rotarod test animals must keep their balance on a rotating rod.

For data set [17], the target named is Sodium channel protein type 9 subunit alpha (Homo sapiens) (UniProt Q15858). The data set can be described thus: Inhibition of human Nav 1.7 expressed in HEK293 cells at 1 uM by electrophysiological assay. The data set is classed as cell-based.
Data set [18] in a line: Cmax in Sprague-Dawley rat at 80 mg/kg, po administered through gavage by LC-MS/MS analysis. The data set is classed as ADME, organism-based. Also noted: dose 80 mg/kg, route oral. As to conditions: in vivo. The procedure, abridged:
as §2

Data set [19] can be described thus: Half life in Sprague-Dawley rat at 80 mg/kg, po administered through gavage by LC-MS/MS analysis. Conditions: in vivo. Format: ADME, organism-based. The procedure, abridged: as §2

Bounds are passed on as bounds.

Sequence of Transient receptor potential cation channel subfamily V member 1 (Homo sapiens) (Q8NER1 whole entry): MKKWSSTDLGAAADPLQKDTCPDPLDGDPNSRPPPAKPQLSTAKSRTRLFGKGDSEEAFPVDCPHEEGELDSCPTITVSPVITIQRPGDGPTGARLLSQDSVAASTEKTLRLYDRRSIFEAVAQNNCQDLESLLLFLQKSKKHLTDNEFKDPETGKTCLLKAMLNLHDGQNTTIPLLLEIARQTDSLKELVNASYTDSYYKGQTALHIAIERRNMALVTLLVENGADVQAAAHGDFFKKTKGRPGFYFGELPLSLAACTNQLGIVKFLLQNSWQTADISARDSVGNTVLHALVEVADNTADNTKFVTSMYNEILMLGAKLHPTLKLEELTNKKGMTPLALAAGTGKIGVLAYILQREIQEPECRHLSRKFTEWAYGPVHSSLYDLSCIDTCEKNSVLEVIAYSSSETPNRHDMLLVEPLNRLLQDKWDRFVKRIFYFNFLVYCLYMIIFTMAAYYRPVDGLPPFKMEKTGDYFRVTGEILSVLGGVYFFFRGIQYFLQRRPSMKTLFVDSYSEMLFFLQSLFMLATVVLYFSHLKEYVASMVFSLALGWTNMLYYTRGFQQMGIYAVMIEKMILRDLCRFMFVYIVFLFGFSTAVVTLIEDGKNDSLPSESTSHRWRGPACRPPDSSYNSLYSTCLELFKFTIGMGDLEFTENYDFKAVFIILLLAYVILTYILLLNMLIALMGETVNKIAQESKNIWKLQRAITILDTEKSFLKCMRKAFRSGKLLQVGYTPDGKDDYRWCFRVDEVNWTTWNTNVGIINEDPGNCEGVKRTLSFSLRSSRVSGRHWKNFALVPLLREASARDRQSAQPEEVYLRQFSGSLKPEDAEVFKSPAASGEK
Sequence of Sodium channel protein type 9 subunit alpha (Homo sapiens) (Q15858 whole entry, looked up): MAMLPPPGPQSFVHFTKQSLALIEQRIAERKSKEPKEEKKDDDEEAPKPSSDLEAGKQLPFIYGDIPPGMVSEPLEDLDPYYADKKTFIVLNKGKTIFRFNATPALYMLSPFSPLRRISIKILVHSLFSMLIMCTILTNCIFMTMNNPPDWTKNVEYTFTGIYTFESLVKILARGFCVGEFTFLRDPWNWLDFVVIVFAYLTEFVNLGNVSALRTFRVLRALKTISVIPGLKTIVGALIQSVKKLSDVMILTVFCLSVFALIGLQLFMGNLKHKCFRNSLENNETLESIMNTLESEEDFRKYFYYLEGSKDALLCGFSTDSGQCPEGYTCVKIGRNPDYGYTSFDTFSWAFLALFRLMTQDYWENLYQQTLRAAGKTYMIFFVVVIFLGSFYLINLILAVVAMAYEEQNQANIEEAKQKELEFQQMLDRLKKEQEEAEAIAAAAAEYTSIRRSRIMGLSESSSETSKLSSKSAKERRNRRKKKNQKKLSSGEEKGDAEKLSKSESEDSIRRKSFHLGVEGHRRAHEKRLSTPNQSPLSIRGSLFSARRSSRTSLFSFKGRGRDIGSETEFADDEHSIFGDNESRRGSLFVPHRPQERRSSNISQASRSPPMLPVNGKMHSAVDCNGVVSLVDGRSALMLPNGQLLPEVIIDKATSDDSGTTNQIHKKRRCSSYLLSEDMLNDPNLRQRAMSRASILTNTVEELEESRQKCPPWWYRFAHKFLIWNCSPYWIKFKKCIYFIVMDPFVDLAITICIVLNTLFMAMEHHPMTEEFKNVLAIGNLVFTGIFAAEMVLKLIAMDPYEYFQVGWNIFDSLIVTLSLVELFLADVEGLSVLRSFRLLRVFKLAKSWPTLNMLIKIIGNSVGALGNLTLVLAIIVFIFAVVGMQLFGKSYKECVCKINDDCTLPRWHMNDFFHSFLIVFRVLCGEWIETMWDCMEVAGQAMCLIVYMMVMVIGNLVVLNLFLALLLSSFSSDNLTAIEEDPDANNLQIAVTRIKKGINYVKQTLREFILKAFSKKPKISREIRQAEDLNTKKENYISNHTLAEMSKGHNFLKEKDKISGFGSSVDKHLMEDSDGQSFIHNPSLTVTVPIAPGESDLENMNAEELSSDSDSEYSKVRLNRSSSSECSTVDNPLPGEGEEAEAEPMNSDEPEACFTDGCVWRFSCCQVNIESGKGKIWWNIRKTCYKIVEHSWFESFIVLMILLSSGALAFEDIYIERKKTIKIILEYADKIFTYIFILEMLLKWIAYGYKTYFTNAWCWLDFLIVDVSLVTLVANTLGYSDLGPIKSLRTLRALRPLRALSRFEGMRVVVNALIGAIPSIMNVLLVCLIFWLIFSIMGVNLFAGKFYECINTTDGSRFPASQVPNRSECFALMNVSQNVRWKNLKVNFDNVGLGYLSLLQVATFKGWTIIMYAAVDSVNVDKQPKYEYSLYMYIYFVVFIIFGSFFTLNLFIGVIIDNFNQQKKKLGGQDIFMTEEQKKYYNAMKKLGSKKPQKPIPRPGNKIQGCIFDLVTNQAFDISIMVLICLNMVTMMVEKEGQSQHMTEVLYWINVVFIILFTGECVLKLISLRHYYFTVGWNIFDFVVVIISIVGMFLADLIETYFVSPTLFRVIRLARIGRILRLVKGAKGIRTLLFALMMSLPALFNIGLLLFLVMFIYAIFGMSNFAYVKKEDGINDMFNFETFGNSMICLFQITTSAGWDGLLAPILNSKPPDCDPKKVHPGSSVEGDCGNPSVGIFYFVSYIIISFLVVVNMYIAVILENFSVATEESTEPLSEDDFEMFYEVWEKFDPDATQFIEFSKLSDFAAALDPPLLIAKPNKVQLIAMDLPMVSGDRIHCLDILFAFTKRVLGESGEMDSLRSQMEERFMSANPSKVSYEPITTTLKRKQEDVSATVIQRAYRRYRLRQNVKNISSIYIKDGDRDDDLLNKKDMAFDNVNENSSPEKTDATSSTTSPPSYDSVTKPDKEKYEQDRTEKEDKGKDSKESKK
Sequence of Histamine H3 receptor (Rattus norvegicus) (Q9QYN8 whole entry): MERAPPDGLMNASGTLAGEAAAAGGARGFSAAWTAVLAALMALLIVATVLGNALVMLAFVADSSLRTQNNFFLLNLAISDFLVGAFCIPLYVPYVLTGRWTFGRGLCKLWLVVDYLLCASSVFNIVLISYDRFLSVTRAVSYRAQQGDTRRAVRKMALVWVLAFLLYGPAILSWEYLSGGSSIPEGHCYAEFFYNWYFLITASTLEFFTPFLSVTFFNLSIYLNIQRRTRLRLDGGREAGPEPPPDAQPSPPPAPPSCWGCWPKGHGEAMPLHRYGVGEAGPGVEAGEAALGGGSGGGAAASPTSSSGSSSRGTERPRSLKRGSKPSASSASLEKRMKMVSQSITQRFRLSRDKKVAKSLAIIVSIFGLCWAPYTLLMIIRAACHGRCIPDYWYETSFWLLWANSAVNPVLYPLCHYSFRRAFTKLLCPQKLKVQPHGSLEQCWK

Usually AUC(0-inf) stands for the area under the concentration-time curve extrapolated to infinity. A lower AUC(0-inf) goes with low exposure. For orientation: inhibition means the change of the read-out against control, counted positive when it falls. Read a high inhibition as a strong effect. For orientation: clearance means a measure of how efficiently the substance is removed, as volume per time. Usually Ki stands for a dissociation constant, usually derived from enzyme kinetics or from competition with a known ligand. The LD50 is the dose expected to kill half of the subjects tested. By half-life is commonly meant how long it takes for the measured level to halve. A word on the AUC(0-t): it is exposure summed from dosing to a finite time, without extrapolation to infinity. A higher AUC(0-t) goes with high exposure. By ED50 is commonly meant the midpoint of the dose-response relation. For orientation: Cmax means the peak of the concentration-time curve. With `O=c1ccc(OCCCN2CCCCC2)nn1-c1ccc(Cl)c(Cl)c1`, the AUC(0-inf) in [1] stood at 956 ng·h/mL; in data set [10] it was 13400 ng·h/mL. Also, the inhibition in data set [2], in [3], in data set [6], in data set [15] and in data set [17] was less than 50% each time. The compound further showed a clearance in [4] of 49.3 mL/min/kg. In addition, the inhibitory constant (Ki) in data set [5] was 1.91 µM. Besides, in data set [7], the 50% lethal dose (LD50) at 24 h is more than 2000 mg/kg. The half-life is 1.39 h in data set [8] and 2.88 h in data set [19]. Moreover, the values for the Time in the data set with Mus musculus [9] and with Mus musculus [11] were 45.88 s and 41.16 s, respectively. In addition, the exposure AUC(0-t) in data set [12] stood at 931 ng·h/mL; in [13], 11700 ng·h/mL. Moreover, the Activity with Mus musculus [14] is 18282.4 mm; in the data set on Mus musculus [16], “Non-toxic”. Also, the ED50 in the data set with Rattus norvegicus was 51.9 mg/kg. Besides, the highest level in data set [18] (Cmax) was 2920 ng/mL.

For the origin of these results see ChEMBL document CHEMBL3804799, “Synthesis and Biological Evaluation of Novel σ1 Receptor Ligands for Treating Neuropathic Pain: 6-Hydroxypyridazinones” (J Med Chem, 2016).
